Measured values taken from ChEMBL document CHEMBL3098087, “Synthesis and evaluation of (-)- and (+)-[¹¹C]galanthamine as PET tracers for cerebral acetylcholinesterase imaging” (Bioorg Med Chem, 2014).

How the values were obtained:
Striatum [1] = assay: Drug uptake in Wistar rat striatum at 10 mM after 30 mins by autoradiography analysis counting in presence of donepezil; format: ADME, tissue-based; conditions: 0.5 h, 10000 µM
Striatum [2] = assay: Drug uptake in Wistar rat striatum at 2.2 […]/200 uL after 30 mins by autoradiography analysis; format: ADME, tissue-based; conditions: in vitro, 0.5 h
How it was run: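 Coronal brain sections (20 µm) from male Wistar rats were thaw-mounted on silane-coated slides. Sections were incubated with tracer in binding buffer for 30 min at 4°C, then washed with ice-cold buffer and water. They were exposed to imaging plates for 6 h alongside calibrated 11C standards.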

Cerebellum = assay: Biodistribution in ddY mouse cerebellum at 3.7 MBq, iv after 30 mins by gamma counting; format: ADME, organism-based; conditions: in vivo, 0.5 h
How it was run: (§1)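 ddY male mice, seven weeks old, 20–25 g, received 3.7 MBq of tracer. Five animals per time point, up to 60 min, were killed by exsanguination. Blood and brain, or striatum and cerebellum, were excised, weighed and gamma-counted. Uptake is expressed as %ID/g of tissue.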

Striatum [3] = assay: Biodistribution in ddY mouse striatum at 3.7 MBq, iv after 30 mins by gamma counting; format: ADME, organism-based; conditions: in vivo, 0.5 h; how it was run: as §1
Brain [4] = assay: Biodistribution in ddY mouse brain at 3.7 MBq, iv after 10 mins by gamma counting; format: ADME, organism-based; conditions: in vivo; how it was run: as §1
Brain [5] = assay: Biodistribution in ddY mouse brain at 74 MBq, iv after 10 to 30 mins by PET analysis; conditions: in vivo
Striatum [6] = assay: Biodistribution in ddY mouse striatum at 3.7 MBq, iv by gamma counting in presence of donepezil; conditions: in vivo

COc1ccc2c3c1O[C@H]1C[C@@H](O)C=C[C@@]31CCN([11CH3])C2
Drug uptake (Striatum [1]): Not Active | Drug uptake (Striatum [2]): Active | Drug uptake (Cerebellum): 1.7 % ID/g | Drug uptake (Striatum [3]): 2.1 % ID/g | Drug uptake (Brain [4]): 2.1 % ID/g | Drug uptake (Brain [5]): Active | Drug uptake (Striatum [6]): 1.3 % ID/g

COc1ccc2c3c1O[C@@H]1C[C@H](O)C=C[C@]31CCN([11CH3])C2
Drug uptake (Cerebellum): 1.5 % ID/g | Drug uptake (Striatum [3]): 1.5 % ID/g | Drug uptake (Brain [4]): 2.1 % ID/g
